According to ChEMBL document CHEMBL4321880 (J Med Chem, 2020):

How the values were obtained:
ASPC1 [1] = assay: Cytotoxicity against CRISPR/Cas9-mediated CYP3A5 knock-out and lentiviral pLVX-TRE3G-ZsGreen1-CYP3A4 transduced human AsPC1 cells overexpressing CYP3A4 assessed as cell growth; format: ADME, cell-based
In short: (§1)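 Cells seeded at 10,000/well. Dox-inducible lines were induced with 100 ng/mL doxycycline, then treated 24 h later with compound at 16 two-fold dilutions (0.0003–10 μM) plus 5 μM midazolam, in 0.66% DMSO final, for 24 h. Phase-contrast confluence imaging followed. Values were normalized to six 0.66% DMSO replicates and fitted with a three-parameter log(inhibitor) vs response curve.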

ASPC1 [2] = assay: Cytotoxicity against doxycycline-induced CYP3A5 overexpressing wild type human AsPC1 cells assessed as cell growth; format: ADME, cell-based; in short: as §1
ASPC1 [3] = assay: Cytotoxicity against CRISPR/Cas9-mediated CYP3A5 knock-out and doxycycline-induced CYP3A5 overexpressing human AsPC1 cells assessed as cell growth; format: ADME, cell-based; in short: as §1
CYP3A5 = CYP3A5 (Homo sapiens, UniProt P20815); assay: Inhibition of human recombinant CYP3A5 expressed in supersomes assessed as decrease in formation of D-luciferin at 1.89 uM using luciferin-IPA as substrate incubated for 10 mins in presence of NADPH by P450-Glo luminescence assay relative to control; settings: probe luciferin-IPA
ASPC1 [4] = assay: Cytotoxicity against lentiviral pLVX-TRE3G-ZsGreen1-CYP3A5 transduced wild type human AsPC1 cells overexpressing CYP3A5 assessed as cell growth; format: ADME, cell-based; in short: as §1
ASPC1 [5] = assay: Cytotoxicity against wild type human AsPC1 cells assessed as cell growth; format: cell-based; in short: as §1
ASPC1 [6] = assay: Increase in CYP3A4 expression in CRISPR/Cas9-mediated CYP3A5 knock-out and doxycycline-induced CYP3A4 overexpressing human AsPC1 cells at 1 uM after 24 hrs by Western blot analysis; format: ADME, cell-based; settings: aspc1, 24 h
In short: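 Overexpression was induced with 100 ng/mL doxycycline. […] Blots were probed with anti-CYP3A4 K03 (also detects CYP3A5) and β-actin, with infrared dye secondaries. Bands were normalized to actin across triplicate gels, with DMSO set as 1.0.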

ASPC1 [7] = assay: Cytotoxicity against CRISPR/Cas9-mediated CYP3A5 knock-out and doxycycline-induced CYP3A4 overexpressing human AsPC1 cells assessed as cell growth; format: ADME, cell-based; in short: as §1
ASPC1 [8] = assay: Cytotoxicity against CRISPR/Cas9-mediated CYP3A5 knock-out human AsPC1 cells assessed as cell growth; format: ADME, cell-based; in short: as §1
ASPC1 [9] = assay: Cytotoxicity against CRISPR/Cas9-mediated CYP3A5 knock-out and lentiviral pLVX-TRE3G-ZsGreen1-CYP3A5 transduced human AsPC1 cells overexpressing CYP3A5 assessed as cell growth; format: ADME, cell-based; in short: as §1
Cytochrome P450 3A4 = Cytochrome P450 3A4 (Homo sapiens, UniProt P08684); assay: Binding affinity to His-tagged CYP3A4 (unknown origin) expressed in Escherichia coli DH5alpha assessed as induction of HS formation by EPR spectroscopy; format: ADME
In short: (§2)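 Continuous-wave X-band EPR of purified recombinant enzyme, alone and in complex with ligand. Spectra were compared against the ligand-free form.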

Cytochrome P450 3A5 [10] = biological target: T1, Cytochrome P450 3A5 (Homo sapiens, UniProt P20815); assay: Binding affinity to His-tagged CYP3A5 (unknown origin) expressed in Escherichia coli DH5alpha assessed as five-coordinate HS ferric heme iron state formation with displacement of distal water ligand by EPR spectroscopy; in short: as §2
Cytochrome P450 3A5 [11] = biological target: T1, Cytochrome P450 3A5; assay: Binding affinity to heme in His-tagged CYP3A5 (unknown origin) expressed in Escherichia coli DH5alpha assessed as formation of five-coordinate ferric heme iron by measuring type 1 Soret shift from 417 nm (low spin) to 395 nm (high spin) by UV-vis spectrophotometric titration analysis
In short: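 Purified recombinant His-tagged CYP3A5 titrated with successive ligand additions until heme absorbance stopped changing. The ligand-free spectrum was subtracted to give difference spectra. Peak-minus-trough values were plotted against ligand concentration and fitted to a binding equation for Kd. Wavelength pairs: ΔA 386–418 nm for the type I shift; ΔA 432–410 nm for the type II shift.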

T1 sequence (P20815 whole entry): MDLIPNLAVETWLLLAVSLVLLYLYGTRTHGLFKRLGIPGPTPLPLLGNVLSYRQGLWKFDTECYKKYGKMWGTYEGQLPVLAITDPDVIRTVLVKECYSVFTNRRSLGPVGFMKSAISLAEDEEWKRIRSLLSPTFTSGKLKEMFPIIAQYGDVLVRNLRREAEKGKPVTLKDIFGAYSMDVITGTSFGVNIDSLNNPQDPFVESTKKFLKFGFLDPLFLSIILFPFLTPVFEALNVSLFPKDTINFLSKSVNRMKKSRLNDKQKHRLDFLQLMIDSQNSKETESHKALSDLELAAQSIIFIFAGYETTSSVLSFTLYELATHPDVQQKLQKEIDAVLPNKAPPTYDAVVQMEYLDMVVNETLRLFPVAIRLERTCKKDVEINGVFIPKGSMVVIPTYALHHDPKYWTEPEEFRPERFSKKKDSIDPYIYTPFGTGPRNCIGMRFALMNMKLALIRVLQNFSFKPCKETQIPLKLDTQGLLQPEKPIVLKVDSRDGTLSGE
Chain of CYP3A5 (P20815 whole entry): as above
Chain of Cytochrome P450 3A4 (P08684 whole entry): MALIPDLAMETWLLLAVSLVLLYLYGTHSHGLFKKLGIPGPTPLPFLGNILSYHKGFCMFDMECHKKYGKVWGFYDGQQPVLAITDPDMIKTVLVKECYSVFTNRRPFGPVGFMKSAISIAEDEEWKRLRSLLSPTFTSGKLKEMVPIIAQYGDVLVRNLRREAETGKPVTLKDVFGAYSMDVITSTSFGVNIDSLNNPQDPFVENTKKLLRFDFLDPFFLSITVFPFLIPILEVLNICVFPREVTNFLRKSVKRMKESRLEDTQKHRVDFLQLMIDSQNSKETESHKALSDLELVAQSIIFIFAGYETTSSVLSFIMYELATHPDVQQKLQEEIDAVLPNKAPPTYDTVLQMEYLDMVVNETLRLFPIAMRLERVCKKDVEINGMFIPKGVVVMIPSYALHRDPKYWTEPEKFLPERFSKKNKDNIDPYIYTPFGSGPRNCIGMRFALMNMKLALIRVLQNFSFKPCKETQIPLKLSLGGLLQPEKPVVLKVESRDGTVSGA

Compound | Activity (ASPC1 [1]) | Activity (ASPC1 [2]) | Activity (ASPC1 [3]) | inhibition at 10 min, 1.89 µM (CYP3A5) [%] | Activity (ASPC1 [4]) | Activity (ASPC1 [5]) | Activity (ASPC1 [6]) | Activity (ASPC1 [7]) | Activity (ASPC1 [8]) | Activity (ASPC1 [9]) | Activity (Cytochrome P450 3A4) | Activity (Cytochrome P450 3A5 [10]) | Activity (Cytochrome P450 3A5 [11])
CC(=O)N1CCN(c2ccc(OCC3COC(Cn4ccnc4)(c4ccc(Cl)cc4Cl)O3)cc2)CC1 (stereo not drawn) [KETOCONAZOLE] | Non-Toxic | Non-Toxic | Non-Toxic | 100 | Non-Toxic | Non-Toxic | Active | Non-Toxic | Non-Toxic | Non-Toxic |  |  | 
Cc1ncc2n1-c1ccc(Cl)cc1C(c1ccccc1F)=NC2 [MIDAZOLAM] |  |  |  |  |  |  |  |  |  |  | Active | Active | Active
